Assay outcomes: PubChem, The Scripps Research Institute Molecular Screening Center
A selection: hits, their analogues and other compounds. The true share with any hit is near 1.2%.
ASAP1 inh = blocks human ASAP1-stimulated Arf1 GTP hydrolysis. inhibition, % at 16.5 µM. Q9ULH1. GDP FP detection. 360,000 tested, 0.19% active; in the data active = inhibition above about 25%
Target sequence (Q9ULH1 325-724 limits assumed): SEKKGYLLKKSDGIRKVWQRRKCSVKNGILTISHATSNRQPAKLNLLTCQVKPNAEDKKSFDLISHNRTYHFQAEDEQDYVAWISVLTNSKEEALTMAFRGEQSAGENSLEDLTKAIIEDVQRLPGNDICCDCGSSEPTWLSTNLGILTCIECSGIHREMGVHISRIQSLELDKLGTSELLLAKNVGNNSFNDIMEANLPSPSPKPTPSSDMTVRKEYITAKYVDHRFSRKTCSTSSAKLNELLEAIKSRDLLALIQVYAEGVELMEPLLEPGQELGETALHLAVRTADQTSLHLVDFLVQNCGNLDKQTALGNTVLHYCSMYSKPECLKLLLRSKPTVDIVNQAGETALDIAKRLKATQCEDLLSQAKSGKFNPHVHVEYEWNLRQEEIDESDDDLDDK
Rin1 Abl inh = blocks binding of human Rin1 to Abl | P00519+Q13671 | TR-FRET Rin1/Abl binding, biochemical | inhibition, % at 7.35 µM | 360,000 tested, 0.4% active; in the data active = inhibition above about 5%, passing the limit was not always enough
ARFGAP1 inh = inhibits rat ARF GTPase activating protein 1 | Q62848 | Arfgap1-stimulated ARF1 GTP hydrolysis, GDP FP detection | inhibition, % at 16.5 µM | 360,000 tested, 0.26% active;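 active = inhibition above a per-plate limit, mean inhibition of low control wells plus 3 SD, cut at about 25% in these data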
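Assay system: purified rat His6-Arfgap1 residues 1-136 (GAP domain); Reagent: human Δ17 ARF1 bound to GTP; Dosing: 16.5 µM single point, 1.26% DMSO; Times: GTP hydrolysis reaction 2 h at 25 °C; Signal: FP, GDP Alexa 633 tracer displaced from anti-GDP antibody, 620/688 nm; Measure: % inhibition from polarization.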
GalR3 antagonist = blocks the human galanin receptor 3. O60755. HEK293 GalR3-CNG cAMP membrane potential fluorescence; galR3 body fused to GalR1 C-terminus. inhibition, % at 3 µM. 360,000 tested, 0.44% active. AID 651719;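 active = inhibition above the screen-wide average plus 3 SD, cut at about 13% in these data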;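 note: forskolin and galanin both at EC90 stimulate the cells; cAMP rise reported by CNG channel membrane potential dye signal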
Target sequence (O60755 1-299 limits assumed): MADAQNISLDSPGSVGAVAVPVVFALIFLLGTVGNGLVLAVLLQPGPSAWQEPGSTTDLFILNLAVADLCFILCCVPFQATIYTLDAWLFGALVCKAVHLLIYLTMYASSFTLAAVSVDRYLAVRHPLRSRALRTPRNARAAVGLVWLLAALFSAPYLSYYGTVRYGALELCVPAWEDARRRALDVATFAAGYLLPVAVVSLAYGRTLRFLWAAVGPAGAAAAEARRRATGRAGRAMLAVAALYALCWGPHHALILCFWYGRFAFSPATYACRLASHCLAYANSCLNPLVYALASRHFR
Rin1-Abl confirm = Rin1-Abl interaction inhibition confirmation. inhibition, % at 7.35 µM. TR-FRET Rin1-Abl binding, purified proteins. 1,300 tested, 49% active. shares compounds with Rin1 Abl inh
GFP quencher = counter-screen for Rin1-Abl inhibitors: GFP fluorescence quenchers; inhibitors/quenchers counterscreen; AID 602125; shares compounds with Rin1 Abl inh; 1,300 tested, 8.5% active; inhibition, % at 6.75 µM;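 note: ABL1-eGFP fusion protein alone without its partner RIN1-SBP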
GFP quench dose = quenches GFP in dose response, Rin1-Abl counter-screen. IC50, µM. 230 tested, under 10 active. GFP fluorescence interference/quenching counterscreen. shares compounds with Rin1 Abl inh; call rule not given here;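 note: ABL1-eGFP fusion protein alone without its RIN1 binding partner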
ASAP1 inh confirm = confirmation of human ASAP1 inhibitors | AID 624431 | inhibition, % at 16.5 µM | 620 tested, 37% active | shares compounds with ASAP1 inh | ASAP1-stimulated Arf1 GTPase, GDP fluorescence polarization;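 active = mean inhibition over triplicates exceeds the hit threshold derived for the earlier primary screening run, cut at about 25% in these data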
GalR3 antag conf = confirmation of human galanin receptor 3 antagonists. AID 652245. 1,600 tested, 59% active. inhibition, % at 3 µM. shares compounds with GalR3 antagonist. HEK293 GalR3 CNG cAMP biosensor, membrane potential fluorescence; galR3 fused to GalR1 carboxy tail; challenged with forskolin and galanin at EC90;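 active = inhibition above the primary screen's cutoff, the mean inhibition of all screened compounds plus 3 SD, cut at about 13% in these data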
HEK-CNG parental = acts as nonspecific agonist in parental HEK-CNG cells | shares compounds with GalR3 antagonist | HEK293-CNG parental cells, cAMP membrane potential fluorescence; normalised: DMSO wells 0%, forskolin wells 100% | activation, % at 3 µM | 1,600 tested, 10% active; in the data active = activation above about 1.3%
Numbers stand for hits; – = inactive; · = no result given. Cut-off read from the data, not from the text of the source, unless noted: active = inhibition above about 6.5%; inactive = the rest.

SMILES	ASAP1 inh	Rin1 Abl inh	ARFGAP1 inh	GalR3 antagonist	Rin1-Abl confirm	GFP quencher	others
COc1cc(N)c2ncccc2c1Br	28	13	–	–	–	–	ASAP1 inh confirm=–
COC(=O)Cc1nnn2c1[C@@H](C)[C@@H](c1ccccc1Br)OC[C@H](C)C2	–	·	–	–	·	·
COc1ccc(S(=O)(=O)N2CCCCCC2)cc1C(=O)Nc1ccc(C(=O)N(C)C)cc1	–	38	–	15	43	–	GFP quench dose=–;GalR3 antag conf=–;HEK-CNG parental=–
COc1ccc(S(=O)(=O)N2CCCC2)c(Cl)c1Cl	25	9.9	–	–	–	–	ASAP1 inh confirm=–
COc1ccc(CNC(=O)COC(=O)CCCOc2ccc(Cl)cc2Cl)cc1OC	–	10.2	–	–	–	–
C[C@H](CO)N1C[C@H](C)[C@@H](CN(C)Cc2ccc(-c3ccccc3)cc2)Oc2c(NC(=O)c3ccncc3)cccc2C1=O	–	22	–	–	27	–
COc1ccc2ncc(S(=O)(=O)c3ccccc3)c(N3CCC4(CC3)OCCO4)c2c1	–	8.2	–	–	–	–
O=c1c2ccccc2nc(/C=C/c2cc(Br)ccc2O)n1CCO	27	–	–	–	·	·	ASAP1 inh confirm=–
COc1ccc(C2c3[nH]c4ccccc4c3C[C@H]3C(=O)N(C4CCN(Cc5ccccc5)CC4)CC(=O)N23)cc1OC (stereo not given in full)	–	10.3	–	–	8.2	–
Cc1nnc2sc(-c3ccc(NC(=O)c4ccc(-c5ccc(Cl)cc5Cl)o4)cc3)nn12	112	–	–	–	·	·	ASAP1 inh confirm=55
COc1ccc(-c2cscc2N)cc1	–	·	–	–	·	·
COc1ccc(CN(CCC(c2ccc(F)cc2)C2CCOC(C)(C)C2)C(=O)c2ccco2)cc1 (stereo not given)	–	5.5	–	–	18	–
Clc1ccc(OCc2nn3c(-c4ccco4)nnc3s2)c(Cl)c1	26	–	–	–	·	·	ASAP1 inh confirm=37
COc1ccc(NC(=O)N(C)C[C@@H]2OCCCC[C@@H](C)Oc3ccc(NS(C)(=O)=O)cc3C(=O)N([C@H](C)CO)C[C@@H]2C)cc1	–	·	–	–	·	·
O=C(O)/C=C/C(=O)Nc1ccc(-n2nccc2C(F)(F)F)cc1	–	–	–	–	·	·
C[C@@H]1OC(C2CCCCC2)N(C)[C@H]2C[C@H]3c4[nH]c5c(-c6ccccc6)cccc5c4CCN3C(=O)[C@@H]12 (stereo not given in full)	–	·	–	–	·	·
O=C(NC1CCN(Cc2ccccc2)CC1)c1ccc2c(c1)[nH]c(=O)n2Cc1ccc(F)cc1	–	10	–	55	13	–	GalR3 antag conf=59;HEK-CNG parental=–
COC(=O)Cn1cnc2c(NC(=O)c3ccccc3)ncnc21	–	·	–	–	·	·
OCCN1CCN(c2ncnc3c2sc2nc(N4CCOCC4)c4c(c23)CCC4)CC1	–	14.5	–	–	22.8	–	GFP quench dose=–
O=C(Nc1c(-c2ccc3c(c2)OCO3)[nH][nH]c1=O)c1ccccc1	30	24	–	–	9.0	–	ASAP1 inh confirm=–
O=C(N/N=C/c1ccc(O)c(O)c1)N/N=C/c1ccc(O)c(O)c1	–	49	–	13	63	12	GalR3 antag conf=–;HEK-CNG parental=–
COC(=O)CSc1ncnc2c1sc1nc(N3CCOCC3)c3c(c12)CCCC3	–	–	–	–	·	·
FC(F)(F)c1cnc(Oc2cccc3ccccc23)c(Cl)c1	–	–	–	–	·	·
COc1ccc(-c2cccc3[nH]c4c(c23)CCN2C(=O)[C@H]3[C@H](C)ON(C)[C@H]3C[C@@H]42)cc1	–	·	–	–	·	·
Cc1cc2c(c(=O)o1)[C@@]1(C(=O)N(C)c3ccc([N+](=O)[O-])cc31)C1=C(CCCC1=O)O2	–	·	–	–	·	·
SMILES	ASAP1 inh	Rin1 Abl inh	ARFGAP1 inh	GalR3 antagonist	Rin1-Abl confirm	GFP quencher	others
Cc1nc2ccccc2nc1N1CCCC1	31	–	–	–	·	·	ASAP1 inh confirm=–
CC(C)C[C@@H]1COc2cc(N3CCCC3)ccc2S(=O)(=O)N1	–	·	–	–	·	·
Cc1cc(C(=O)OCC(=O)c2cccs2)c2ccccc2n1	–	–	–	–	·	·
Cc1nc(N/N=C/c2ccc(O)cc2O)cc(N2CCOCC2)n1	–	36	–	–	44	–	GFP quench dose=–
CCN1C=C(Cc2cccs2)C2=C(C1)C(c1cccs1)C(C#N)=C(N)O2 (stereo not given)	25	–	–	–	·	·	ASAP1 inh confirm=–
C=CCN=C1NC(c2ccccc2)C(C(=O)OC)=C(C)N1C (stereo not given)	–	·	–	–	·	·
Nc1cc(=O)[nH]c(SCC(=O)Nc2ccc(S(=O)(=O)N3CCCCC3)cc2)n1	–	–	–	–	·	·
CCN(CC)CCNC(=O)c1ccc(NC(=O)C2CCN(c3ncnc4sc(C)c(C)c34)CC2)cc1	–	10.4	–	–	–	–
Oc1ccc(/C=N/Nc2ncnc3c2ncn3Cc2ccccc2)cc1O	–	12	–	–	11	9.1
C[C@H]1C(C(=O)N(C)C2CCCCC2)=Cc2c(n(-c3ccc(F)cc3)c(=O)n2CCCOc2ccccc2)C=C1c1ccccc1	–	·	–	–	·	·
Cc1nc2nc[nH]n2c(=O)c1NS(=O)(=O)c1ccc(F)cc1	–	–	–	–	·	·
Cc1ccc(-c2cc(C(=O)N/N=C/c3c(C)nn(-c4ccccc4)c3C)n[nH]2)s1	26	–	–	–	·	·	ASAP1 inh confirm=34
COc1ccc(Cc2c(O)nc(SCC(=O)NC34CC5CC(CC(C5)C3)C4)[nH]c2=O)cc1	–	–	–	–	·	·	GalR3 antag conf=–;HEK-CNG parental=–
Cc1ccc(OCc2nn3c(-c4ccco4)nnc3s2)cc1	–	–	–	–	·	·
C#CCN(Cc1ccco1)C(=O)c1nnc2c3cc(OC)ccc3n(S(=O)(=O)c3ccc(OC)cc3)c2n1	–	·	–	–	·	·
Oc1cccc(/C=N/Nc2ncnc3c2ncn3Cc2ccccc2)c1	–	–	–	–	·	·
COc1ccc(NC(=O)CSc2nnc3n2CCCCC3)cc1	–	–	–	–	·	·
Nc1cc2ccccc2cc1NS(=O)(=O)N1CCCCC1	–	·	–	–	·	·
CCCCCn1c(=O)[nH]c2cc(C(=O)NC3CCN(Cc4ccccc4)CC3)ccc2c1=O	–	–	–	–	·	·
